Experimental data gathered from unrelated publications.
Compare with care: the assays were run in different laboratories.
Target: Phosphatidylinositol 4-phosphate 3-kinase C2 domain-containing subunit beta (PIK3C2B, Homo sapiens, UniProt O00750)

SMILES	assay	setting	measurement	result
CC#CC(=O)N1CCC[C@H]1c1nc(-c2ccc(C(=O)Nc3ccccn3)cc2)c2c(N)nccn12	enzyme activity, inhibitor	1 µM	inhibition	0%
C[C@H]1CC[C@H](n2c3cnccc3c3cnc(Nc4ccc5c(n4)CCN(C(=O)CO)C5)nc32)CC1	cell-free assay	1 µM	remaining signal	100%
C=CC(=O)N1CCC([C@@H]2CCNc3c(C(N)=O)c(-c4ccc(Oc5ccccc5)cc4)nn32)CC1	enzyme activity, inhibitor	1 µM	inhibition	0%
C#Cc1cnc(Nc2ccnc(CO)c2)nc1Nc1ccccc1S(C)(=O)=NC#N (centres unmarked)	cell-free assay	1 µM	remaining signal	100%
C1=C/COCc2cc(ccc2OCCN2CCCC2)Nc2nccc(n2)-c2cccc(c2)COC/1	binding	0.1 µM	remaining binding	87%
N#Cc1ccc(NC(=O)Nc2ccccc2)cc1	cell-free assay, competition with immobilised ligand	25 µM	remaining binding	79%
CN1CCN(C(=O)c2ccc(NC(=O)Nc3ccc(N(C)c4ccnc(Nc5ccc(CS(C)(=O)=O)cc5)n4)cc3)cc2)CC1	binding	1 µM	remaining binding	100%
CCCCC(=O)Nc1ccc(-c2ccc3ncn(CCC)c(=O)c3c2)cn1	binding, competition with immobilised ligand	0.5 µM	remaining binding	100%
